Assay results from ChEMBL document CHEMBL3393048, “Discovery of potent cytotoxic ortho-aryl chalcones as new scaffold targeting tubulin and mitosis with affinity-based fluorescence” (J Med Chem, 2014).
Active and inactive are the calls of the source. No cut-off for these calls is given here.

Key:
A549 [1] = test: Antiproliferative activity against human A549 cells after 48 hrs by SRB method; assay type: functional, cell-based; conditions: A549, 48 h
Procedure, shortened: (§1)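 SRB assay. Cells in DMEM high glucose with 10% FBS were seeded at 5000/well and grown 24 h; a day-0 plate was fixed at that point. Compounds were added in triplicate for 48 h. Cells were fixed with TCA at 4 °C for 1 h, stained with 0.4% SRB, and the dye was solubilized in 10 mM Tris pH 10.4. OD was read at 515 nm with day-0 OD subtracted. IC50 came from nonlinear regression of dose–response curves from at least two independent experiments.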

[2] = Antiproliferative activity against human CNE2 cells after 48 hrs by SRB method; assay type: functional, cell-based; conditions: CNE-2, 48 h
Procedure, shortened: (§2)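 SRB assay. Cells in DMEM high glucose with 10% FBS were seeded at 5000/well and grown 24 h; a day-0 plate was fixed at that point. Compounds were added in triplicate for 48 h. IC50 came from nonlinear regression of dose–response curves from at least two independent experiments.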

SW480 = test: Antiproliferative activity against human SW480 cells after 48 hrs by SRB method; assay type: functional, cell-based; conditions: SW480, 48 h; procedure, shortened: as §2
MCF7 [3] = test: Antiproliferative activity against human MCF7 cells after 48 hrs by SRB method; assay type: functional, cell-based; conditions: MCF7, 48 h; procedure, shortened: as §2
HepG2 = test: Antiproliferative activity against human HepG2 cells after 48 hrs by SRB method; assay type: functional, cell-based; conditions: HepG2, 48 h; procedure, shortened: as §2
Tubulin (Homo sapiens) [4] = target: T1, Tubulin (Homo sapiens) (UniProt P68371+Q9H4B7+P0DPH7+P68366+Q13509+Q71U36+P04350+Q3ZCM7+P07437+P68363+Q9BQE3+Q6PEY2+Q13885+Q9BVA1+Q9BUF5); test: Inhibition of tubulin polymerization (unknown origin) at 20 uM by DAPI staining-based fluorescence microscopy; assay type: protein-complex assay
Tubulin (Homo sapiens) [5] = target: T1, Tubulin (Homo sapiens); test: Inhibition of tubulin polymerization (unknown origin) at 5 uM by DAPI staining-based fluorescence microscopy; assay type: protein-complex assay
A2780 [6] = test: Antiproliferative activity against human A2780 cells after 48 hrs by SRB method; assay type: functional, cell-based; conditions: A2780, 48 h; procedure, shortened: as §2
A2780 [7] = test: Antiproliferative activity against taxol-resistant human A2780 cells after 48 hrs by SRB method; assay type: functional, cell-based; conditions: A2780, 48 h; procedure, shortened: as §2
[8] = Antiproliferative activity against human HCT8 cells after 48 hrs by SRB method; assay type: functional, cell-based; conditions: HCT-8, 48 h; procedure, shortened: as §2
[9] = Antiproliferative activity against vincristine-resistant human HCT8 cells after 48 hrs by SRB method; assay type: functional, cell-based; conditions: HCT-8, 48 h; procedure, shortened: as §1
A549 [10] = test: Antiproliferative activity against cis-platinum-resistant human A549 cells after 48 hrs by SRB method; assay type: functional, cell-based; conditions: A549, 48 h; procedure, shortened: as §1
MCF7 [11] = test: Antiproliferative activity against doxorubicin-resistant human MCF7 cells after 48 hrs by SRB method; assay type: functional, cell-based; conditions: MCF7, 48 h; procedure, shortened: as §2
A2780 [12] = test: Drug resistance index, ratio of IC50 for taxol-resistant human A2780 cells to IC50 for human A2780 cells; assay type: functional
Procedure, shortened: (§3)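 Drug resistance index = IC50 in the resistant line / IC50 in its parental line. […] Pairs: A549/CDDP vs A549, MCF-7/DOX vs MCF-7, A2780/TAX vs A2780, HCT-8/VCT vs HCT-8.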

[13] = Drug resistance index, ratio of IC50 for vincristine-resistant human HCT8 cells to IC50 for human HCT8 cells; assay type: functional, HCT-8; procedure, shortened: as §3
A549 [14] = test: Drug resistance index, ratio of IC50 for cis-platinum-resistant human A549 cells to IC50 for human A549 cells; assay type: functional; procedure, shortened: as §3
MCF7 [15] = test: Drug resistance index, ratio of IC50 for doxorubicin-resistant human MCF7 cells to IC50 for human MCF7 cells; assay type: functional; procedure, shortened: as §3
Tubulin = test: Inhibition of tubulin polymerization (unknown origin) by DAPI staining-based fluorescence microscopy; assay type: protein-complex assay, Homo sapiens
Procedure, shortened: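 Purified tubulin (99% pure; 20 μM as supplied) mixed with compound in general tubulin buffer (80 mM PIPES pH 6.9, 2.0 mM MgCl₂, 0.5 mM EGTA) with 1 mM GTP, 20% glycerol and DAPI reporter. Polymerization tracked kinetically at 37 °C as fluorescence rise (ex 360, em 450 nm). Duplicate wells per concentration. IC50 from at least two independent experiments.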

A549 [16] = test: Cell cycle arrest in human A549 cells assessed as accumulation at G2/M phase at 7.81 to 250 nM after 24 hrs by Hoechst 33342 staining-based ArrayScanVTI analysis; assay type: functional
Procedure, shortened: (§4)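 A549 cells were seeded at 5000/well, cultured overnight, then treated 24 h over a 7.81–250 concentration series. Cells were fixed in prewarmed paraformaldehyde 10 min, permeabilized with Triton X-100, and nuclei stained with Hoechst 33342. Imaging was by ArrayScan VTI high-content analysis. Phase percentage = cells within a gated fluorescence intensity / total cells counted.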

A549 [17] = test: Cell cycle arrest in human A549 cells assessed as accumulation at G2/M phase at 62.5 nM after 24 hrs by Hoechst 33342 staining-based ArrayScanVTI analysis; assay type: functional; procedure, shortened: as §4

| SMILES | IC50 (A549 [1]) [nM] | IC50 [2] [nM] | IC50 (SW480) [nM] | IC50 (MCF7 [3]) [nM] | IC50 (HepG2) [nM] | inhibition (Tubulin (Homo sapiens) [4]) | inhibition (Tubulin (Homo sapiens) [5]) | IC50 (A2780 [6]) [nM] | IC50 (A2780 [7]) [nM] | IC50 [8] [nM] | IC50 [9] [nM] | IC50 (A549 [10]) [nM] | IC50 (MCF7 [11]) [nM] | Ratio IC50 (A2780 [12]) | Ratio IC50 [13] | Ratio IC50 (A549 [14]) | Ratio IC50 (MCF7 [15]) | IC50 (Tubulin) [nM] | Activity (A549 [16]) | Activity (A549 [17]) |
| --- | --- | --- | --- | --- | --- | --- | --- | --- | --- | --- | --- | --- | --- | --- | --- | --- | --- | --- | --- | --- |
| COc1ccc(-c2ccccc2C(=O)/C=C/c2ccc(Br)cc2)cc1OC | 6800 | 4800 | 6500 | 8300 | 3300 | inactive | – | – | – | – | – | – | – | – | – | – | – | – | – | – |
| COc1cc(/C=C/C(=O)c2ccccc2-c2ccc(F)cc2)ccc1O | 7600 | 2500 | 6600 | 4000 | 2800 | – | inactive | – | – | – | – | – | – | – | – | – | – | – | – | – |
| COc1ccc(/C=C/C(=O)c2ccccc2-c2cccc(F)c2)cc1 | 280 | 73 | 140 | 640 | 110 | – | – | 160 | 860 | 200 | 220 | 480 | 84 | 5.2 | 1.1 | 2.1 | 0.64 | 4000 | – | – |
| COc1ccc(/C=C/C(=O)c2ccccc2-c2ccc(OC)c(OC)c2)cc1OC | 8500 | 2500 | 7600 | 4900 | 3200 | – | inactive | – | – | – | – | – | – | – | – | – | – | – | – | – |
| COc1ccc(-c2ccccc2C(=O)/C=C/c2ccc(F)cc2)cc1OC | 8600 | 5400 | 6800 | 7100 | 4300 | inactive | – | – | – | – | – | – | – | – | – | – | – | – | – | – |
| COc1cccc2c1C(=O)c1c(O)c3c(c(O)c1C2=O)C[C@@](O)(C(=O)CO)C[C@@H]3O[C@H]1C[C@H](N)[C@H](O)[C@H](C)O1 [DOXORUBICIN] | – | – | – | – | – | – | – | – | 1900 | – | 3400 | 290 | – | – | – | – | – | – | – | – |
| COc1ccc(OC)c(/C=C/C(=O)c2ccccc2-c2ccc(OC)c(OC)c2)c1 | 4100 | 2400 | 5200 | 3100 | 2100 | Active | – | – | – | – | – | – | – | – | – | – | – | – | – | – |
| CC(=O)O[C@H]1C(=O)[C@@]2(C)[C@H]([C@H](OC(=O)c3ccccc3)[C@]3(O)C[C@H](OC(=O)[C@H](O)[C@@H](NC(=O)c4ccccc4)c4ccccc4)C(C)=C1C3(C)C)[C@]1(OC(C)=O)CO[C@@H]1C[C@@H]2O [PACLITAXEL] | – | – | 7 | – | 28 | – | – | – | – | 21 | 2600 | – | – | – | – | – | – | – | – | – |
| COc1ccc(CNC(=O)c2ccccc2-c2ccc(F)cc2)cc1OC | > 50000 | > 50000 | > 50000 | > 50000 | > 50000 | – | – | – | – | – | – | – | – | – | – | – | – | – | – | – |
| COc1cccc(/C=C/C(=O)c2ccccc2-c2ccc(F)cc2)c1OC | 7100 | 5200 | 5700 | 5300 | 5000 | Active | – | – | – | – | – | – | – | – | – | – | – | – | – | – |
| Cc1ccc(/C=C/C(=O)c2ccccc2-c2ccc(F)cc2)o1 | 31000 | 14000 | 23000 | 23000 | 12000 | – | – | – | – | – | – | – | – | – | – | – | – | – | – | – |
| COc1ccc(/C=C/C(=O)c2ccccc2-c2ccc(OC)c(OC)c2OC)cc1O | 190 | 160 | 170 | 480 | 230 | – | – | – | – | – | – | – | – | – | – | – | – | – | – | – |
| O=C(/C=C/c1cccs1)c1ccccc1-c1ccc(F)cc1 | 12000 | 5900 | 16000 | 9500 | 6200 | Active | – | – | – | – | – | – | – | – | – | – | – | – | – | – |
| COc1ccc(/C=C/C(=O)c2ccccc2-c2ccc(F)cc2)cc1O | 65 | 87 | 57 | 190 | 23 | – | – | 27 | 500 | 38 | 420 | 430 | 7 | 18 | 11 | 10 | 0.04 | 1300 | Active | Active |
| COc1ccc(/C=C/C(=O)c2ccccc2-c2ccc(F)cc2)cc1B(O)O | 82 | 21 | 41 | 220 | 30 | – | – | 63 | 230 | 63 | 84 | 74 | 24 | 3.6 | 1.3 | 1.1 | 0.6 | 3400 | Active | Active |
| O=C(/C=C/c1ccccc1-c1ccc(F)cc1)c1cccc(O)c1 | 6900 | 7300 | 8700 | 9300 | 4200 | – | – | – | – | – | – | – | – | – | – | – | – | – | – | – |
| COc1ccc(C(=O)/C=C/c2ccccc2-c2ccc(F)cc2)cc1O | 940 | 750 | 340 | 560 | 190 | – | – | – | – | – | – | – | – | – | – | – | – | – | – | – |
| COc1ccc(/C=C/C(=O)c2ccccc2-c2cccc(F)c2)cc1OC | 330 | 650 | 160 | 1200 | 150 | – | – | – | – | – | – | – | – | – | – | – | – | – | – | – |
| COc1ccc(/C=C/C(=O)c2ccccc2-c2cc(OC)c(OC)c(OC)c2)cc1O | 290 | 790 | 300 | 680 | 190 | – | – | 380 | 1600 | 520 | 2000 | 590 | 170 | 4.3 | 4 | 2 | 0.24 | 2800 | – | – |
| COc1ccc(C(=O)/C=C/c2ccccc2-c2ccc(F)nc2)cc1 | > 50000 | 13000 | 10000 | 13000 | 8200 | – | – | – | – | – | – | – | – | – | – | – | – | – | – | – |
